In ChEMBL document CHEMBL5058577, “EUbOPEN Chemogenomics Library 2 (Multiplex)” (2022):

Test system: U2OS
Test: Multiplex assay against U2OS
Assay type: toxicity, cell-based
Conditions: human
Procedure, shortened: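 Compound was added to live cells that had been stained at seeding with Hoechst33342, BioTracker Green Microtubule Cytoskeleton Dye, MitoTracker Red and Annexin V Alexa Fluor 680, and imaging followed on a CQ1 microscope at 37°C and 5% CO2. CellPathfinder machine-learning gating divided cells into Hoechst high-intensity objects or normal cells, normal cells into healthy, pyknosed or fragmented nuclei, and pyknosed cells into mitotic or apoptotic. Tubulin, mitochondrial-mass and membrane-permeability phenotypes are per cents of healthy-nucleus cells.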

[1] = 12 h, 1 µM, compound concentration 1 uM, replicate 1
[2] = 12 h, 1 µM, compound concentration 1 uM, replicate 2
[3] = 12 h, 10 µM, compound concentration 10 uM, replicate 1
[4] = 12 h, 10 µM, compound concentration 10 uM, replicate 2
[5] = 24 h, 1 µM, compound concentration 1 uM, replicate 1
[6] = 24 h, 1 µM, compound concentration 1 uM, replicate 2
[7] = 24 h, 10 µM, compound concentration 10 uM, replicate 1
[8] = 24 h, 10 µM, compound concentration 10 uM, replicate 2
[9] = 48 h, 1 µM, compound concentration 1 uM, replicate 1
[10] = 48 h, 1 µM, compound concentration 1 uM, replicate 2
[11] = 48 h, 10 µM, compound concentration 10 uM, replicate 1
[12] = 48 h, 10 µM, compound concentration 10 uM, replicate 2

CCNC1(C(N)=O)CCN(c2ncnc3c2nc(-c2ccccc2Cl)n3-c2ccc(Cl)cc2)CC1 [OTENABANT]
Population Apoptotic (%) [1]: 77%
Population Fragmented Nuclei (%) [1]: 30%
Population Healthy Nuclei (%) [1]: 60%
Population Hoechst High Intensity Objects (%) [1]: 3%
Population Membrane Permeable-Phenotype (%) [1]: 13%
Population Mitochondria Different-Phenotype (%) [1]: 7%
Population Mitotic Cells (%) [1]: 22%
Population Normal (%) [1]: 96%
Population Pyknosed Nuclei (%) [1]: 9%
Population Tubulin-Different-Phenotype (%) [1]: 4%
Total Cell Count [1]: 254
Population Apoptotic (%) [2]: 85%
Population Fragmented Nuclei (%) [2]: 17%
Population Healthy Nuclei (%) [2]: 74%
Population Hoechst High Intensity Objects (%) [2]: 2%
Population Membrane Permeable-Phenotype (%) [2]: 11%
Population Mitochondria Different-Phenotype (%) [2]: 22%
Population Mitotic Cells (%) [2]: 14%
Population Normal (%) [2]: 97%
Population Pyknosed Nuclei (%) [2]: 7%
Population Tubulin-Different-Phenotype (%) [2]: 10%
Total Cell Count [2]: 93
Population Apoptotic (%) [3]: 58%
Population Fragmented Nuclei (%) [3]: 31%
Population Healthy Nuclei (%) [3]: 48%
Population Hoechst High Intensity Objects (%) [3]: 6%
Population Membrane Permeable-Phenotype (%) [3]: 81%
Population Mitochondria Different-Phenotype (%) [3]: 63%
Population Mitotic Cells (%) [3]: 41%
Population Normal (%) [3]: 93%
Population Pyknosed Nuclei (%) [3]: 19%
Population Tubulin-Different-Phenotype (%) [3]: 89%
Total Cell Count [3]: 211
Population Apoptotic (%) [4]: 70%
Population Fragmented Nuclei (%) [4]: 21%
Population Healthy Nuclei (%) [4]: 60%
Population Hoechst High Intensity Objects (%) [4]: 0%
Population Membrane Permeable-Phenotype (%) [4]: 65%
Population Mitochondria Different-Phenotype (%) [4]: 73%
Population Mitotic Cells (%) [4]: 30%
Population Normal (%) [4]: 99%
Population Pyknosed Nuclei (%) [4]: 18%
Population Tubulin-Different-Phenotype (%) [4]: 76%
Total Cell Count [4]: 112
Population Apoptotic (%) [5]: 79%
Population Fragmented Nuclei (%) [5]: 26%
Population Healthy Nuclei (%) [5]: 61%
Population Hoechst High Intensity Objects (%) [5]: 3%
Population Membrane Permeable-Phenotype (%) [5]: 11%
Population Mitochondria Different-Phenotype (%) [5]: 5%
Population Mitotic Cells (%) [5]: 20%
Population Normal (%) [5]: 96%
Population Pyknosed Nuclei (%) [5]: 11%
Population Tubulin-Different-Phenotype (%) [5]: 7%
Total Cell Count [5]: 308
Population Apoptotic (%) [6]: 80%
Population Fragmented Nuclei (%) [6]: 24%
Population Healthy Nuclei (%) [6]: 62%
Population Hoechst High Intensity Objects (%) [6]: 4%
Population Membrane Permeable-Phenotype (%) [6]: 15%
Population Mitochondria Different-Phenotype (%) [6]: 15%
Population Normal (%) [6]: 95%
Population Pyknosed Nuclei (%) [6]: 13%
Population Tubulin-Different-Phenotype (%) [6]: 5%
Total Cell Count [6]: 120
Population Apoptotic (%) [7]: 69%
Population Fragmented Nuclei (%) [7]: 29%
Population Healthy Nuclei (%) [7]: 49%
Population Hoechst High Intensity Objects (%) [7]: 3%
Population Membrane Permeable-Phenotype (%) [7]: 55%
Population Mitochondria Different-Phenotype (%) [7]: 75%
Population Mitotic Cells (%) [7]: 30%
Population Normal (%) [7]: 96%
Population Pyknosed Nuclei (%) [7]: 20%
Population Tubulin-Different-Phenotype (%) [7]: 78%
Total Cell Count [7]: 218
Population Apoptotic (%) [8]: 80%
Population Fragmented Nuclei (%) [8]: 28%
Population Healthy Nuclei (%) [8]: 53%
Population Membrane Permeable-Phenotype (%) [8]: 47%
Population Mitochondria Different-Phenotype (%) [8]: 72%
Population Mitotic Cells (%) [8]: 20%
Population Pyknosed Nuclei (%) [8]: 18%
Population Tubulin-Different-Phenotype (%) [8]: 62%
Total Cell Count [8]: 137
Population Apoptotic (%) [9]: 86%
Population Fragmented Nuclei (%) [9]: 24%
Population Healthy Nuclei (%) [9]: 64%
Population Hoechst High Intensity Objects (%) [9]: 1%
Population Membrane Permeable-Phenotype (%) [9]: 7%
Population Mitochondria Different-Phenotype (%) [9]: 4%
Population Mitotic Cells (%) [9]: 13%
Population Normal (%) [9]: 98%
Population Pyknosed Nuclei (%) [9]: 10%
Population Tubulin-Different-Phenotype (%) [9]: 3%
Total Cell Count [9]: 416
Population Apoptotic (%) [10]: 52%
Population Fragmented Nuclei (%) [10]: 16%
Population Healthy Nuclei (%) [10]: 69%
Population Hoechst High Intensity Objects (%) [10]: 4%
Population Membrane Permeable-Phenotype (%) [10]: 13%
Population Mitochondria Different-Phenotype (%) [10]: 10%
Population Mitotic Cells (%) [10]: 47%
Population Normal (%) [10]: 95%
Population Pyknosed Nuclei (%) [10]: 14%
Population Tubulin-Different-Phenotype (%) [10]: 9%
Total Cell Count [10]: 137
Population Apoptotic (%) [11]: 86%
Population Fragmented Nuclei (%) [11]: 32%
Population Healthy Nuclei (%) [11]: 43%
Population Hoechst High Intensity Objects (%) [11]: 7%
Population Membrane Permeable-Phenotype (%) [11]: 49%
Population Mitochondria Different-Phenotype (%) [11]: 55%
Population Mitotic Cells (%) [11]: 13%
Population Normal (%) [11]: 92%
Population Pyknosed Nuclei (%) [11]: 23%
Population Tubulin-Different-Phenotype (%) [11]: 51%
Total Cell Count [11]: 269
Population Apoptotic (%) [12]: 80%
Population Fragmented Nuclei (%) [12]: 29%
Population Healthy Nuclei (%) [12]: 45%
Population Hoechst High Intensity Objects (%) [12]: 10%
Population Membrane Permeable-Phenotype (%) [12]: 43%
Population Mitochondria Different-Phenotype (%) [12]: 66%
Population Mitotic Cells (%) [12]: 20%
Population Normal (%) [12]: 89%
Population Pyknosed Nuclei (%) [12]: 24%
Population Tubulin-Different-Phenotype (%) [12]: 49%
Total Cell Count [12]: 138
